Experimental data from ChEMBL document CHEMBL1121639, “Analgesic narcotic antagonists. 5. 7,7-Dimethyldihydrocodeinones and 7,7-dimethyldihydromorphinones” (1981).
The source made the active and inactive calls. The rule behind the calls is not given here.

Assays:
Rattus norvegicus [1] = assay: Analgesic agonist activity in heat stimulus rat tail-flick assay on subcutaneous administration; format: functional; settings: sc
Procedure, shortened: (§1)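 Test agents given as solutions: salts in distilled water; free bases dissolved by adding 1 N HCl, then further diluted.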

Mus musculus [2] = assay: Analgesic agonist activity in acetic acid induced mouse writhing assay, subcutaneous administration; format: functional; settings: sc; procedure, shortened: as §1
Rattus norvegicus [3] = organism: Rattus norvegicus; assay: Narcotic antagonist activity against an ED80 of morphine in the modified rat tail-flick assay; format: functional
Mus musculus [4] = assay: Compound was tested for the analgesic agonist activity in acetic acid induced mouse writhing assay on subcutaneous administration; Inactive at 26 umol/kg.; format: functional, organism-based; procedure, shortened: as §1
Mus musculus [5] = assay: Compound was tested for the analgesic agonist activity in acetic acid induced mouse writhing assay on subcutaneous administration; Inactive at 20 umol/kg.; format: functional, organism-based; procedure, shortened: as §1
Rattus norvegicus [6] = assay: Compound was tested for analgesic agonist activity in heat stimulus rat tail-flick assay on subcutaneous administration; Inactive at 25 umol/kg; format: functional, organism-based; procedure, shortened: as §1
Mus musculus [7] = assay: Compound was tested for the analgesic agonist activity in acetic acid induced mouse writhing assay on subcutaneous administration; Inactive at 25 umol/kg; format: functional, organism-based; procedure, shortened: as §1
Mus musculus [8] = assay: Compound was tested for the analgesic agonist activity in acetic acid induced mouse writhing assay on subcutaneous administration; Inactive at 16 umol/kg.; format: functional, organism-based; procedure, shortened: as §1
Rattus norvegicus [9] = assay: Compound was tested for the analgesic agonist activity in heat stimulus rat tail-flick assay; Inactive at 26 umol/kg; format: functional, organism-based; procedure, shortened: as §1
Mus musculus [10] = assay: Compound was tested for the analgesic agonist activity in acetic acid induced mouse writhing assay on subcutaneous administration; Inactive at 28 umol/kg.; format: functional, organism-based; procedure, shortened: as §1
Rattus norvegicus [11] = assay: Compound was tested for analgesic agonist activity in heat stimulus rat tail-flick assay on subcutaneous administration; Inactive at 25 mg/kg; format: functional, organism-based; design: dose 25 mg/kg; procedure, shortened: as §1
Mus musculus [12] = assay: Compound was tested for the analgesic agonist activity in acetic acid induced mouse writhing assay on subcutaneous administration; Inactive at 25 umol/kg.; format: functional, organism-based; procedure, shortened: as §1
Mus musculus [13] = assay: Compound was tested for the analgesic agonist activity in acetic acid induced mouse writhing assay on subcutaneous administration; Inactive at 23 umol/kg.; format: functional, organism-based; procedure, shortened: as §1

SMILES	ED50 (Rattus norvegicus [1])	ED50 (Mus musculus [2])	ED50 (Rattus norvegicus [3])	further results
COc1ccc2c3c1O[C@H]1[C@H](O)C(C)(C)[C@H](C)C4[C@@H](C2)N(C)CC[C@@]341 (some centres undefined)	15.6 µmol/kg	3.8 µmol/kg		
CC[C@@H]1C2[C@H]3Cc4ccc(O)c5c4[C@@]2(CCN3C)[C@@H](O5)C(=O)C1(C)C (some centres undefined)	0.62 µmol/kg	0.6 µmol/kg		
CC[C@@H]1C2[C@H]3Cc4ccc(OC)c5c4[C@@]2(CCN3C)[C@@H](O5)C(=O)C1(C)C (some centres undefined)	13.9 µmol/kg	4.4 µmol/kg		
COc1ccc2c3c1O[C@H]1C(=O)C(C)(C)CC4[C@@H](C2)N(CC2CCC2)CC[C@@]341 (some centres undefined)			> 26 µmol/kg	ED50 (Mus musculus [4]): inactive
CC[C@@H]1C2[C@H]3Cc4ccc(OC)c5c4[C@@]2(CCN3C)[C@@H](O5)[C@H](O)C1(C)C (some centres undefined)	> 22 µmol/kg	21.5 µmol/kg		
COc1ccc2c3c1O[C@H]1C(=O)C(C)(C)[C@H](C)C4[C@@H](C2)N(CC2CC2)CC[C@@]341 (some centres undefined)		> 26 µmol/kg	7.3 µmol/kg	
COc1ccc2c3c1O[C@H]1C(=O)C(C)(C)[C@H](C)C4[C@@H](C2)N(C)CC[C@@]341 (some centres undefined)	4.2 µmol/kg	2.5 µmol/kg		
COc1ccc2c3c1O[C@H]1C(=O)C(C)(C)[C@H](C)C4[C@@H](C2)N(CC2CCC2)CC[C@@]341 (some centres undefined)		17.2 µmol/kg	4.7 µmol/kg	
CC[C@@H]1C2[C@H]3Cc4ccc(OC)c5c4[C@@]2(CCN3CC2CC2)[C@@H](O5)C(=O)C1(C)C (some centres undefined)			> 20 µmol/kg	ED50 (Mus musculus [5]): inactive
CC1(C)CC2[C@H]3Cc4ccc(O)c5c4[C@@]2(CCN3CC2CCC2)[C@@H](O5)C1=O (some centres undefined)		2.2 µmol/kg	> 24 µmol/kg	
CC[C@@H]1C2[C@H]3Cc4ccc(OC)c5c4[C@@]2(CCN3C)[C@@H](O5)[C@H](O)C1(CO)CO (some centres undefined)				ED50 (Rattus norvegicus [6]): inactive; ED50 (Mus musculus [7]): inactive
COc1ccc2c3c1O[C@H]1[C@@H]4OC[C@]4(C)CC4[C@@H](C2)N(C)CC[C@@]341 (some centres undefined)	> 30 µmol/kg	1.9 µmol/kg		
COc1ccc2c3c1O[C@H]1[C@@H](O)C(C)(C)CC4[C@@H](C2)N(C)CC[C@@]341 (some centres undefined)		12.7 µmol/kg		
C[C@@H]1C2[C@H]3Cc4ccc(O)c5c4[C@@]2(CCN3CC2CCC2)[C@@H](O5)C(=O)C1(C)C (some centres undefined)		> 25 µmol/kg	> 25 µmol/kg	
CC[C@@H]1C2[C@H]3Cc4ccc(O)c5c4[C@@]2(CCN3CC2CC2)[C@@H](O5)C(=O)C1(C)C (some centres undefined)			2.4 µmol/kg	ED50 (Mus musculus [8]): inactive
COc1ccc2c3c1O[C@H]1[C@@H]4OC[C@]4(C)[C@H](C)C4[C@@H](C2)N(C)CC[C@@]341 (some centres undefined)	> 23 µmol/kg	1.8 µmol/kg		
C[C@H]1[C@H]2Cc3ccc(O)cc3[C@]1(C)CCN2CC1CC1 [CYCLAZOCINE]		0.41 µmol/kg	0.81 µmol/kg	

SMILES	ED50 (Rattus norvegicus [1])	ED50 (Mus musculus [2])	ED50 (Rattus norvegicus [3])	further results
Oc1ccc2c(c1)[C@@]13CCCC[C@@]1(O)[C@@H](C2)N(CC1CCC1)CC3 [BUTORPHANOL]		0.34 µmol/kg	2 µmol/kg	
COc1ccc2c3c1O[C@H]1[C@H](O)C(CO)(CO)[C@H](C)C4[C@@H](C2)N(C)CC[C@@]341 (some centres undefined)		> 26 µmol/kg		ED50 (Rattus norvegicus [9]): inactive
CC[C@@H]1C2[C@H]3Cc4ccc(OC)c5c4[C@@]2(CCN3CC2CCC2)[C@@H](O5)C(=O)C1(C)C (some centres undefined)		> 23 µmol/kg	> 23 µmol/kg	
CN1CC[C@]23c4c5ccc(O)c4O[C@H]2C(=O)CC[C@H]3[C@H]1C5 [HYDROMORPHONE]	1.3 µmol/kg			
COc1ccc2c3c1O[C@H]1C(=O)C(C)(C)CC4[C@@H](C2)N(CC2CC2)CC[C@@]341 (some centres undefined)		5.3 µmol/kg	6.7 µmol/kg	
COc1ccc2c3c1O[C@H]1[C@@H](O)C=C[C@H]4[C@@H](C2)N(C)CC[C@@]341 [CODEINE]	75 µmol/kg	10.3 µmol/kg		
CN1CC[C@]23c4c5ccc(O)c4O[C@H]2C(=O)C(C)(C)CC3[C@H]1C5 (some centres undefined)	0.99 µmol/kg	0.19 µmol/kg		
COc1ccc2c3c1O[C@H]1[C@H](O)C(C)(C)CC4[C@@H](C2)N(C)CC[C@@]341 (some centres undefined)	30.4 µmol/kg	6.5 µmol/kg		
COc1ccc2c3c1O[C@H]1C(=O)C(C)(C)CC4[C@@H](C2)N(C)CC[C@@]341 (some centres undefined)	9.8 µmol/kg	3.9 µmol/kg		
CC1(C)CC2[C@H]3Cc4ccc(O)c5c4[C@@]2(CCN3CC2CC2)[C@@H](O5)C1=O (some centres undefined)			1.2 µmol/kg	ED50 (Mus musculus [10]): inactive
CC(C)=CCN1CC[C@@]2(C)c3cc(O)ccc3C[C@@H]1[C@@H]2C		13 µmol/kg	36.4 µmol/kg	
COc1ccc2c3c1O[C@H]1[C@H](O)C(CO)(CO)CC4[C@@H](C2)N(C)CC[C@@]341 (some centres undefined)				ED50 (Rattus norvegicus [11]): inactive; ED50 (Mus musculus [12]): inactive
CC[C@@H]1C2[C@H]3Cc4ccc(OC)c5c4[C@@]2(CCN3C)[C@@H](O5)[C@@H]2OC[C@]12C (some centres undefined)	> 28 µmol/kg	11.1 µmol/kg		
C[C@@H]1C2[C@H]3Cc4ccc(O)c5c4[C@@]2(CCN3CC2CC2)[C@@H](O5)C(=O)C1(C)C (some centres undefined)			0.38 µmol/kg	ED50 (Mus musculus [13]): inactive
CC[C@@H]1C2[C@H]3Cc4ccc(O)c5c4[C@@]2(CCN3CC2CCC2)[C@@H](O5)C(=O)C1(C)C (some centres undefined)		18.5 µmol/kg	2.8 µmol/kg	
COc1ccc2c3c1O[C@H]1C(=O)CC[C@H]4[C@@H](C2)N(C)CC[C@]314 [HYDROCODONE]	5.2 µmol/kg	2.4 µmol/kg		
